Measurements published in ChEMBL document CHEMBL3272327, “Hypocholesterolemic activity of 1,3-bis(substituted phenoxy)-2-propanones” (J Med Chem, 1976).

Columns and labels:
Rattus norvegicus [1] = assay: Hypocholesterolemic activity in Sprague-Dawley rat assessed as serum cholesterol level at 10 mg/kg/day, po administered via intubation measured on day 16 by Liebermann-Burchard reaction (reference value: 100%); format: functional
Rattus norvegicus [2] = assay: Hypocholesterolemic activity in Sprague-Dawley rat assessed as serum cholesterol level at 10 mg/kg/day, po administered via intubation measured on day 10 by Liebermann-Burchard reaction (reference value: 100%); format: functional
Rattus norvegicus [3] = assay: Hypocholesterolemic activity in Sprague-Dawley rat assessed as serum cholesterol level at 10 mg/kg/day, po administered via intubation measured on day 4 by Liebermann-Burchard reaction (reference value: 100%); format: functional
Rattus norvegicus [4] = assay: Uterotrophic activity in ovariectomized Sprague-Dawley rat assessed as uterine weight administered for 3 days (reference value: 100 +/- 27%); format: organism-based, Uterus; settings: in vivo, 72 h
Rattus norvegicus [5] = assay: Effect on epididymis and vas deferens weight in rat at 10 mg/kg/day administered for 16 days measured 24 hrs after last drug dosage relative to total body weight (reference value: 0.24 +/- 0.07%); format: ADME, organism-based; settings: in vivo
Rattus norvegicus [6] = assay: Effect on kidney weight in rat at 10 mg/kg/day administered for 16 days measured 24 hrs after last drug dosage relative to total body weight (reference value: 0.96 +/- 0.08%); format: ADME, organism-based; settings: in vivo
[7] = Solubility of the compound in 1% CMC; format: physicochemical
Rattus norvegicus [8] = assay: Effect on liver weight in rat at 10 mg/kg/day administered for 16 days measured 24 hrs after last drug dosage relative to total body weight (reference value: 4.54 +/- 0.29%); format: ADME, organism-based; settings: in vivo
[9] = Toxicity in ip dosed CF1 mouse assessed as animal death; format: organism-based; settings: in vivo
Outline: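 Male CF1 mice given active propanones ip over 10 mg to 6 g/kg where solubility allowed; deaths recorded to estimate LD50.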

Rattus norvegicus [10] = assay: Effect on testes weight in rat at 10 mg/kg/day administered for 16 days measured 24 hrs after last drug dosage relative to total body weight (reference value: 1.10 +/- 0.17%); format: ADME, organism-based, Testis; settings: in vivo
Rattus norvegicus [11] = assay: Effect on vesicular gland weight in rat at 10 mg/kg/day administered for 16 days measured 24 hrs after last drug dosage relative to total body weight (reference value: 0.11 +/- 0.04%); format: ADME, organism-based; settings: in vivo
Mus musculus [12] = species: Mus musculus; assay: Antifertility activity in CF1 mouse assessed as proportion of pregnant animals at 10 ug (reference value: 100%); format: ADME, organism-based; settings: in vivo
Mus musculus [13] = species: Mus musculus; assay: Antifertility activity in CF1 mouse assessed as proportion of fetus per litter at 10 ug (reference value: 100 +/- 25%); format: ADME, organism-based; settings: in vivo
Mus musculus [14] = species: Mus musculus; assay: Antifertility activity in CF1 mouse assessed as proportion of reabsorption litter at 10 ug (reference value: 100 +/- 25%); format: ADME, organism-based; settings: in vivo
Rattus norvegicus [15] = assay: Effect on heart weight in rat at 10 mg/kg/day administered for 16 days measured 24 hrs after last drug dosage relative to total body weight (reference value: 0.43 +/- 0.10%); format: ADME, organism-based; settings: in vivo
Mus musculus [16] = assay: Antifertility activity in CF1 mouse assessed as proportion of pregnant animals at 50 mg/kg/day, ip (reference value: 100%); format: ADME, organism-based; set-up: route intraperitoneal; settings: in vivo
Mus musculus [17] = assay: Antifertility activity in CF1 mouse assessed as proportion of fetus per litter at 50 mg/kg/day, ip (reference value: 100 +/- 25%); format: ADME, organism-based; set-up: route intraperitoneal; settings: in vivo
Mus musculus [18] = assay: Antifertility activity in CF1 mouse assessed as proportion of reabsorption litter at 50 mg/kg/day, ip (reference value: 100 +/- 25%); format: ADME, organism-based; set-up: route intraperitoneal; settings: in vivo
Rattus norvegicus [19] = assay: Hypocholesterolemic activity in rat assessed as serum triglyceride level at 10 mg/kg/day administered for 8 days (reference value: 100 +/- 15%); format: functional
Outline: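 Male Sprague-Dawley rats dosed orally at 10 mg/kg/day in 1% CMC. Serum triglycerides were measured with a stat pack kit after 8 days of dosing. Expressed as percent of vehicle control, N = 8; Student's t test.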

Rattus norvegicus [20] = assay: Effect on RNA content in rat liver at 10 mg/kg/day administered for 16 days (reference value: 100 +/- 8%); format: ADME, organism-based; settings: in vivo, 384 h
Rattus norvegicus [21] = assay: Effect on DNA content in rat liver at 10 mg/kg/day administered for 16 days (reference value: 100 +/- 25%); format: ADME, organism-based; settings: in vivo, 384 h
Rattus norvegicus [22] = assay: Effect on protein content in rat liver at 10 mg/kg/day administered for 16 days (reference value: 100 +/- 6%); format: ADME, organism-based; settings: in vivo, 384 h
Rattus norvegicus [23] = assay: Effect on glycogen content in rat liver at 10 mg/kg/day administered for 16 days (reference value: 100 +/- 24%); format: ADME, organism-based; settings: in vivo, 384 h
Rattus norvegicus [24] = assay: Effect on lipid content in rat liver at 10 mg/kg/day administered for 16 days (reference value: 100 +/- 16%); format: ADME, organism-based; settings: in vivo, 384 h

Compound	Activity (Rattus norvegicus [1])	Activity (Rattus norvegicus [2])	Activity (Rattus norvegicus [3])	also measured
O=C(COc1ccc(Br)cc1)COc1ccc(Br)cc1	85%	85%	74%	
O=C(CS(=O)(=O)c1ccc(Cl)cc1)CS(=O)(=O)c1ccc(Cl)cc1	91%	86%	82%	
C#C[C@]1(O)CC[C@H]2[C@@H]3CCc4cc(O)ccc4[C@H]3CC[C@@]21C [ETHINYL ESTRADIOL]				Activity (Rattus norvegicus [4]): 231%
O=C(CSc1ccc(Cl)cc1)CSc1ccc(Cl)cc1	66%	73%	70%	Activity (Rattus norvegicus [5]): 0.25%; Activity (Rattus norvegicus [6]): 0.94%; solubility [7]: Insoluble; Activity (Rattus norvegicus [8]): 4.53%; LD50 [9]: > 3000 mg/kg; Activity (Rattus norvegicus [4]): 86%; Activity (Rattus norvegicus [10]): 1.13%; Activity (Rattus norvegicus [11]): 0.12%
COc1ccccc1OCC(=O)COc1ccccc1OC	79%	83%	102%	
Cc1ccc(OCC(=O)C(O)(Cc2ccccc2)Cc2ccccc2)cc1	70%	72%	80%	
O=C(COc1ccc(F)cc1)COc1ccc(F)cc1	82%	87%	88%	
CCCc1ccc(OCC(=O)COc2ccc(CCC)cc2)cc1	78%	88%	94%	
Cc1ccc(OCC(=O)COc2ccc(Cl)cc2)cc1	75%	84%	108%	
O=C(COc1ccccc1)COc1ccccc1	90%	87%	104%	
O=C(COc1cccc(Cl)c1)COc1cccc(Cl)c1	84%	91%	97%	
Cc1cc(OCC(=O)COc2cc(C)c(Cl)c(C)c2)cc(C)c1Cl	61%	70%	78%	Activity (Rattus norvegicus [5]): 0.27%; Activity (Rattus norvegicus [6]): 1.02%; solubility [7]: Insoluble; Activity (Rattus norvegicus [8]): 4.66%; LD50 [9]: > 6000 mg/kg; Activity (Rattus norvegicus [4]): 83%; Activity (Rattus norvegicus [10]): 0.91%; Activity (Rattus norvegicus [11]): 0.1%
COc1ccc(OCC(=O)COc2ccc(Cl)cc2)cc1	84%	88%	102%	
CCc1ccc(OCC(=O)COc2ccc(CC)cc2)cc1	64%	60%	70%	Activity (Rattus norvegicus [5]): 0.27%; Activity (Rattus norvegicus [6]): 0.87%; solubility [7]: Insoluble; Activity (Rattus norvegicus [8]): 4.28%; LD50 [9]: > 3000 mg/kg; Activity (Rattus norvegicus [4]): 62%; Activity (Rattus norvegicus [10]): 1.14%; Activity (Rattus norvegicus [11]): 0.15%
O=C(CSc1ccccc1)CSc1ccccc1	79%	101%	96%	
CCOC(=O)C(C)(C)Oc1ccc(Cl)cc1 [CLOFIBRATE]	106%	98%	111%	
O=C(COc1cc(Cl)c(Cl)cc1Cl)COc1cc(Cl)c(Cl)cc1Cl	97%	82%	94%	

Compound	Activity (Rattus norvegicus [1])	Activity (Rattus norvegicus [2])	Activity (Rattus norvegicus [3])	also measured
CC/C(=C(/CC)c1ccc(O)cc1)c1ccc(O)cc1 [DIETHYLSTILBESTROL]				Activity (Mus musculus [12]): 0%; Activity (Mus musculus [13]): 0%; Activity (Mus musculus [14]): 0%
Cc1ccccc1OCC(=O)COc1ccccc1C	90%	92%	90%	
O=C(COc1ccc(Cl)cc1)COc1ccc(Cl)cc1	62%	64%	81%	Activity (Rattus norvegicus [5]): 0.26%; Activity (Rattus norvegicus [15]): 0.39%; Activity (Rattus norvegicus [6]): 0.86%; solubility [7]: Insoluble; Activity (Rattus norvegicus [8]): 4.51%; LD50 [9]: > 2000 mg/kg; Activity (Rattus norvegicus [4]): 48%; Activity (Rattus norvegicus [10]): 1.23%; Activity (Rattus norvegicus [11]): 0.14%; Activity (Mus musculus [16]): 100%; Activity (Mus musculus [17]): 84%; Activity (Mus musculus [18]): 30%; Activity (Rattus norvegicus [19]): 108%; Activity (Rattus norvegicus [20]): 99%; Activity (Rattus norvegicus [21]): 78%; Activity (Rattus norvegicus [22]): 91%; Activity (Rattus norvegicus [23]): 105%; Activity (Rattus norvegicus [24]): 101%
Cc1ccc(/C=C/C(=O)/C=C/c2ccc(C)cc2)cc1	96%	83%	94%	
CCOc1ccc(OCC(=O)COc2ccc(OCC)cc2)cc1	85%	96%	77%	
O=C(COc1ccc(I)cc1)COc1ccc(I)cc1	93%	103%	100%	
CCC(=O)c1ccc(OCC(=O)CCl)cc1	90%	89%	79%	
Cc1cccc(OCC(=O)COc2cccc(C)c2)c1	97%	119%	115%	
O=C(COCc1ccc(Cl)cc1)COCc1ccc(Cl)cc1	92%	88%	106%	
COc1ccc(OCC(=O)COc2ccc(OC)cc2)cc1	60%	51%	76%	Activity (Rattus norvegicus [5]): 0.22%; Activity (Rattus norvegicus [15]): 0.54%; Activity (Rattus norvegicus [6]): 1.04%; Activity (Rattus norvegicus [8]): 4.73%; LD50 [9]: 6000 mg/kg; Activity (Rattus norvegicus [4]): 70%; Activity (Rattus norvegicus [10]): 1.22%; Activity (Rattus norvegicus [11]): 0.11%
CCCCCCCCCCCCCCCCOCC(=O)COCCCCCCCCCCCCCCCC	91%	89%	88%	
Cc1cc(Cl)c(OCC(=O)COc2cc(C)c(C)cc2Cl)cc1C	58%	65%	79%	Activity (Rattus norvegicus [5]): 0.27%; Activity (Rattus norvegicus [15]): 0.52%; Activity (Rattus norvegicus [6]): 1.06%; solubility [7]: Insoluble; Activity (Rattus norvegicus [8]): 4.8%; LD50 [9]: > 2000 mg/kg; Activity (Rattus norvegicus [4]): 56%; Activity (Rattus norvegicus [10]): 1.24%; Activity (Rattus norvegicus [11]): 0.16%
CC(C)(C)c1ccc(OCC(=O)COc2ccc(C(C)(C)C)cc2)cc1	83%	95%	87%	
CC(Cc1ccccc1)C(=O)C(C)Cc1ccccc1 (centres undefined)				Activity (Mus musculus [16]): 0%; Activity (Mus musculus [17]): 0%; Activity (Mus musculus [18]): 0%
CC(=O)C(O)(Cc1ccccc1)Cc1ccccc1	84%	77%	88%	
Cc1ccc(CCC(=O)CCc2ccc(C)cc2)cc1	96%	86%	91%	
O=C(COc1ccccc1Cl)COc1ccccc1Cl	70%	69%	69%	Activity (Rattus norvegicus [5]): 0.27%; Activity (Rattus norvegicus [6]): 1.02%; Activity (Rattus norvegicus [8]): 4.66%; Activity (Rattus norvegicus [10]): 1.21%; Activity (Rattus norvegicus [11]): 0.23%
